ChEMBL document CHEMBL3351896, “Small Molecule that Reverses Dexamethasone Resistance in T-cell Acute Lymphoblastic Leukemia (T-ALL)” (ACS Med Chem Lett, 2014)
The source made the active and inactive calls. The rule behind the calls is not given here.

How the values were obtained:
Format in all cases: functional, cell-based
CUTLL1 [1] = test: Induction of PARP1 cleavage in human CUTLL1 cells at 25 uM after 24 hrs by western blotting method
Outline: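 CUTLL1 cells exposed 24 h to compound (25 μM) alone, with 1 μM dexamethasone, or with dexamethasone plus 1 μM RU486. Apoptosis read as cleaved PARP by Western blot, quantified as fold change.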

CUTLL1 [2] = test: Potentiation of dexamethasone-induced cytotoxicity against human CUTLL1 cells with high GR expression levels at 50 uM after 48 hrs by alamar blue assay
Outline: (§1)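 Human CUTLL1 T-ALL cells engineered to express high (overexpressed) or low (knockdown) glucocorticoid receptor levels. Exposed to compound alone or with 1 μM dexamethasone. Alamar blue growth inhibition read after 48 h.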

CUTLL1 [3] = test: Growth inhibition of human CUTLL1 cells with low GR expression levels at 50 uM after 48 hrs by alamar blue assay; outline: as §1
CUTLL1 [4] = test: Effect on SPC25 gene expression in human CUTLL1 cells in presence of 1 uM dexamethasone at 30 uM after 24 hrs by microarray method
Outline: (§2)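 Human CUTLL1 T-ALL cells exposed for 24 h to vehicle (DMSO), dexamethasone alone (1 μM), test compound alone (30 μM), or dexamethasone 1 μM plus compound 30 μM, each in triplicate. Expression profiled by microarray. Glucocorticoid-regulated gene sets from ALL patients on glucocorticoid therapy scored by GSEA. Leading-edge genes compared between the combination and dexamethasone alone.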

CUTLL1 [5] = test: Effect on RPS14 gene expression in human CUTLL1 cells in presence of 1 uM dexamethasone at 30 uM after 24 hrs by microarray method; outline: as §2
CUTLL1 [6] = test: Effect on TSR1 gene expression in human CUTLL1 cells in presence of 1 uM dexamethasone at 30 uM after 24 hrs by microarray method; outline: as §2
CUTLL1 [7] = test: Effect on ZWINT gene expression in human CUTLL1 cells in presence of 1 uM dexamethasone at 30 uM after 24 hrs by microarray method; outline: as §2
CUTLL1 [8] = test: Effect on PAICS gene expression in human CUTLL1 cells in presence of 1 uM dexamethasone at 30 uM after 24 hrs by microarray method
Outline: (§3)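 CUTLL1 T-ALL cells exposed 24 h to vehicle (DMSO), dexamethasone alone (1 μM), test agent alone (30 μM), or dexamethasone (1 μM) plus test agent (30 μM), in triplicate. Expression profiled by microarray. Leading-edge genes from GSEA were compared between the dexamethasone-plus-agent and dexamethasone-alone groups, using glucocorticoid-regulated gene sets from ALL patients on glucocorticoid therapy.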

CUTLL1 [9] = test: Effect on TSC22D3 gene expression in human CUTLL1 cells in absence of 1 uM dexamethasone at 30 uM after 24 hrs by microarray method; outline: as §2
CUTLL1 [10] = test: Effect on GGNBP2 gene expression in human CUTLL1 cells in absence of 1 uM dexamethasone at 30 uM after 24 hrs by microarray method; outline: as §3
CUTLL1 [11] = test: Effect on RUVBL1 gene expression in human CUTLL1 cells in absence of 1 uM dexamethasone at 30 uM after 24 hrs by microarray method; outline: as §2
CUTLL1 [12] = test: Effect on SKP2 gene expression in human CUTLL1 cells in absence of 1 uM dexamethasone at 30 uM after 24 hrs by microarray method; outline: as §2
CUTLL1 [13] = test: Effect on CDC25A gene expression in human CUTLL1 cells in absence of 1 uM dexamethasone at 30 uM after 24 hrs by microarray method; outline: as §3
CUTLL1 [14] = test: Effect on PAICS gene expression in human CUTLL1 cells in absence of 1 uM dexamethasone at 30 uM after 24 hrs by microarray method; outline: as §3
CUTLL1 [15] = test: Effect on RRM1 gene expression in human CUTLL1 cells in absence of 1 uM dexamethasone at 30 uM after 24 hrs by microarray method; outline: as §2
CUTLL1 [16] = test: Effect on NME1 gene expression in human CUTLL1 cells in absence of 1 uM dexamethasone at 30 uM after 24 hrs by microarray method; outline: as §3
CUTLL1 [17] = test: Effect on TK1 gene expression in human CUTLL1 cells in absence of 1 uM dexamethasone at 30 uM after 24 hrs by microarray method; outline: as §2

Nc1ncc(-c2ccncc2)c(C2CC2)n1 was tested, and the Activity (CUTLL1 [1]) was “inactive”, the Activity (CUTLL1 [2]) was “Active” and the “growth inhibition (GI)” value (CUTLL1 [3]) was “inactive”. For the same compound, the Activity (CUTLL1 [4]) was “Active”, the Activity (CUTLL1 [5]) was “Active” and the Activity (CUTLL1 [6]) was “Active”. For the same compound, the Activity (CUTLL1 [7]) was “Active”, the Activity (CUTLL1 [8]) was “Active” and the Activity (CUTLL1 [9]) was “inactive”. The Activity (CUTLL1 [10]) was “inactive”, the Activity (CUTLL1 [11]) was “inactive” and the Activity (CUTLL1 [12]) was “inactive”. The Activity (CUTLL1 [13]) was “inactive”, the Activity (CUTLL1 [14]) was “inactive” and the Activity (CUTLL1 [15]) was “inactive”. The Activity (CUTLL1 [16]) was “inactive” and the Activity (CUTLL1 [17]) was “inactive”.
